From ChEMBL document CHEMBL1141655, “Structure-activity relationships of Bak derived peptides: affinity and specificity modulations by amino acid replacement” (Eur J Med Chem, 2008)

Columns and labels:
[1] = Selectivity ratio of EC50 for recombinant Bcl-2 to EC50 for recombinant Bcl-XL
Bcl-2-like protein 1 = Bcl-2-like protein 1 (Homo sapiens, UniProt Q07817); experiment: Binding affinity to recombinant Bcl-XL expressed in Escherichia coli BL21 by fluorescence polarization assay
[2] = target: Apoptosis regulator Bcl-2 (Homo sapiens, UniProt P10415); experiment: Binding affinity to recombinant Bcl-2 expressed in Escherichia coli BL21 by fluorescence polarization assay
Apoptosis regulator Bcl-2, sequence (P10415 whole entry): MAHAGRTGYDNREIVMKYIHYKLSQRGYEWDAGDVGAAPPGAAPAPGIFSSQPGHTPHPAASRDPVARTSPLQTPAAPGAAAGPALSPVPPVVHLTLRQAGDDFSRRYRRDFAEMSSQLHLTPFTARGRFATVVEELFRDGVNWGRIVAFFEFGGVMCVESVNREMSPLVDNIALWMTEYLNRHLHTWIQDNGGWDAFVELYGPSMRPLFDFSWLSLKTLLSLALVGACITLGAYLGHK
Method in brief: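 GST-Bcl-2 lacking C-terminal 21 residues, glutathione-resin purified, dialysed into 20 mM phosphate pH 7.4, 1 mM EDTA, 50 mM NaCl. Competition FP: fluorescein N-terminal Bak BH3 probe 15 nM, protein 1 µM, peptide final 10^-9 to 10^-4 M with 0.05% pluronic acid; 30 min room temperature; ex 485/em 535 nm, mP. EC50 from sigmoidal dose-response, n = 2, triplicate.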

Bcl-2-like protein 1, sequence (Q07817 whole entry): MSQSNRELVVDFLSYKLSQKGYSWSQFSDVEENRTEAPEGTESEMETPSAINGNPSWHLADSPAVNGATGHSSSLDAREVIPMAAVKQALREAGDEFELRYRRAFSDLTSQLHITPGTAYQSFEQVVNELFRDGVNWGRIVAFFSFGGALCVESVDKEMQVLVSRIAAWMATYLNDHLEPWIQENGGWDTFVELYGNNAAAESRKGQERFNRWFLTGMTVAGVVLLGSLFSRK

Row | SMILES | Ratio EC50 [1] | EC50 (Bcl-2-like protein 1) [nM] | EC50 [2] [nM]
1 | CC[C@H](C)[C@H](NC(=O)[C@H](C)NC(=O)[C@H](CC(C)C)NC(=O)[C@H](CCC(N)=O)NC(=O)[C@H](CCCNC(=N)N)NC(=O)CNC(=O)[C@@H](NC(=O)[C@H](CCC(N)=O)NC(=O)CN)C(C)C)C(=O)N[C@@H](Cc1c[nH]c2ccccc12)C(=O)NCC(=O)N[C@@H](CC(=O)O)C(=O)N[C@@H](CC(=O)O)C(=O)N[C@H](C(=O)N[C@@H](CC(N)=O)C(=O)N[C@@H](CCCNC(=N)N)C(=O)O)[C@@H](C)CC | 7 | 375 | 2800
2 | CC[C@H](C)[C@H](NC(=O)[C@H](C)NC(=O)[C@H](CCSC)NC(=O)[C@H](CCC(N)=O)NC(=O)[C@H](CCCN=C(N)N)NC(=O)CNC(=O)[C@@H](NC(=O)[C@H](CCC(N)=O)NC(=O)CN)C(C)C)C(=O)N[C@H](C(=O)NCC(=O)N[C@@H](CC(=O)O)C(=O)N[C@@H](CC(=O)O)C(=O)N[C@H](C(=O)N[C@@H](CC(N)=O)C(=O)N[C@@H](CCCN=C(N)N)C(=O)O)[C@@H](C)CC)[C@@H](C)CC |  | 1430 | 29900
3 | CCCC[C@H](NC(=O)[C@H](CCC(N)=O)NC(=O)CN)C(=O)NCC(=O)N[C@@H](CCCNC(=N)N)C(=O)N[C@@H](CCC(N)=O)C(=O)N[C@@H](CC(C)C)C(=O)N[C@@H](C)C(=O)N[C@H](C(=O)N[C@H](C(=O)NCC(=O)N[C@@H](CC(=O)O)C(=O)N[C@@H](CC(=O)O)C(=O)N[C@H](C(=O)N[C@@H](CC(N)=O)C(=O)N[C@@H](CCCNC(=N)N)C(=O)O)[C@@H](C)CC)[C@@H](C)CC)[C@@H](C)CC | 11 |  | 
4 | CC[C@H](C)[C@H](NC(=O)[C@H](C)NC(=O)[C@H](CC(C)C)NC(=O)[C@H](CCC(N)=O)NC(=O)[C@H](CCCNC(=N)N)NC(=O)CNC(=O)[C@H](Cc1ccc2ccccc2c1)NC(=O)[C@H](CCC(N)=O)NC(=O)CN)C(=O)N[C@H](C(=O)NCC(=O)N[C@@H](CC(=O)O)C(=O)N[C@@H](CC(=O)O)C(=O)N[C@H](C(=O)N[C@@H](CC(N)=O)C(=O)N[C@@H](CCCNC(=N)N)C(=O)O)[C@@H](C)CC)[C@@H](C)CC | 17 | 350 | 6130
5 | CC[C@H](C)[C@H](NC(=O)[C@H](C)NC(=O)[C@H](CC(C)C)NC(=O)[C@H](CCC(N)=O)NC(=O)[C@H](CCCNC(=N)N)NC(=O)CNC(=O)[C@@H](NC(=O)[C@H](CCC(N)=O)NC(=O)CN)C(C)C)C(=O)N[C@H](C(=O)NCC(=O)N[C@@H](CC(=O)O)C(=O)N[C@@H](CC(=O)O)C(=O)N[C@@H](Cc1ccc([N+](=O)[O-])cc1)C(=O)N[C@@H](CC(N)=O)C(=O)N[C@@H](CCCNC(=N)N)C(=O)O)[C@@H](C)CC | 13 | 594 | 8020
6 | CCCC[C@H](NC(=O)[C@H](CCC(N)=O)NC(=O)CN)C(=O)NCC(=O)N[C@@H](CCCN=C(N)N)C(=O)N[C@@H](CCC(N)=O)C(=O)N[C@@H](CC(C)C)C(=O)N[C@@H](C)C(=O)N[C@H](C(=O)N[C@H](C(=O)NCC(=O)N[C@@H](CC(=O)O)C(=O)N[C@@H](CC(=O)O)C(=O)N[C@H](C(=O)N[C@@H](CC(N)=O)C(=O)N[C@@H](CCCN=C(N)N)C(=O)O)[C@@H](C)CC)[C@@H](C)CC)[C@@H](C)CC |  | 71 | 757
7 | CC[C@H](C)[C@H](NC(=O)[C@H](C)NC(=O)[C@H](CC(C)C)NC(=O)[C@H](CCC(N)=O)NC(=O)[C@H](CCCN=C(N)N)NC(=O)CNC(=O)[C@@H](NC(=O)[C@H](CCC(N)=O)NC(=O)CN)C(C)C)C(=O)N[C@@H](Cc1ccc(-c2ccccc2)cc1)C(=O)NCC(=O)N[C@@H](CC(=O)O)C(=O)N[C@@H](CC(=O)O)C(=O)N[C@H](C(=O)N[C@@H](CC(N)=O)C(=O)N[C@@H](CCCN=C(N)N)C(=O)O)[C@@H](C)CC |  | 1250 | 20700
8 | CC[C@H](C)[C@H](NC(=O)[C@H](C)NC(=O)[C@H](Cc1ccc2ccccc2c1)NC(=O)[C@H](CCC(N)=O)NC(=O)[C@H](CCCNC(=N)N)NC(=O)CNC(=O)[C@@H](NC(=O)[C@H](CCC(N)=O)NC(=O)CN)C(C)C)C(=O)N[C@H](C(=O)NCC(=O)N[C@@H](CC(=O)O)C(=O)N[C@@H](CC(=O)O)C(=O)N[C@H](C(=O)N[C@@H](CC(N)=O)C(=O)N[C@@H](CCCNC(=N)N)C(=O)O)[C@@H](C)CC)[C@@H](C)CC | 133 | 127 | 17000
9 | CC[C@H](C)[C@H](NC(=O)[C@H](C)NC(=O)[C@H](CCSC)NC(=O)[C@H](CCC(N)=O)NC(=O)[C@H](CCCNC(=N)N)NC(=O)CNC(=O)[C@@H](NC(=O)[C@H](CCC(N)=O)NC(=O)CN)C(C)C)C(=O)N[C@H](C(=O)NCC(=O)N[C@@H](CC(=O)O)C(=O)N[C@@H](CC(=O)O)C(=O)N[C@H](C(=O)N[C@@H](CC(N)=O)C(=O)N[C@@H](CCCNC(=N)N)C(=O)O)[C@@H](C)CC)[C@@H](C)CC | 21 |  | 
10 | CC[C@H](C)[C@H](NC(=O)[C@H](C)NC(=O)[C@H](CC(C)C)NC(=O)[C@H](CCC(N)=O)NC(=O)[C@H](CCCNC(=N)N)NC(=O)CNC(=O)[C@@H](NC(=O)[C@H](CCC(N)=O)NC(=O)CN)C(C)C)C(=O)N[C@@H](Cc1ccc(-c2ccccc2)cc1)C(=O)NCC(=O)N[C@@H](CC(=O)O)C(=O)N[C@@H](CC(=O)O)C(=O)N[C@H](C(=O)N[C@@H](CC(N)=O)C(=O)N[C@@H](CCCNC(=N)N)C(=O)O)[C@@H](C)CC | 17 |  | 
11 | CC[C@H](C)[C@H](NC(=O)[C@H](C)NC(=O)[C@H](CC(C)C)NC(=O)[C@H](CCC(N)=O)NC(=O)[C@H](CCCNC(=N)N)NC(=O)CNC(=O)[C@@H](NC(=O)[C@H](CCC(N)=O)NC(=O)CN)C(C)C)C(=O)N[C@@H](Cc1ccccc1)C(=O)NCC(=O)N[C@@H](CC(=O)O)C(=O)N[C@@H](CC(=O)O)C(=O)N[C@H](C(=O)N[C@@H](CC(N)=O)C(=O)N[C@@H](CCCNC(=N)N)C(=O)O)[C@@H](C)CC |  | 2140 | 
12 | CC[C@H](C)[C@H](NC(=O)[C@H](C)NC(=O)[C@H](Cc1cccc(Cl)c1)NC(=O)[C@H](CCC(N)=O)NC(=O)[C@H](CCCN=C(N)N)NC(=O)CNC(=O)[C@@H](NC(=O)[C@H](CCC(N)=O)NC(=O)CN)C(C)C)C(=O)N[C@H](C(=O)NCC(=O)N[C@@H](CC(=O)O)C(=O)N[C@@H](CC(=O)O)C(=O)N[C@H](C(=O)N[C@@H](CC(N)=O)C(=O)N[C@@H](CCCN=C(N)N)C(=O)O)[C@@H](C)CC)[C@@H](C)CC |  | 359 | 
13 | CC[C@H](C)[C@H](NC(=O)[C@H](C)NC(=O)[C@H](CC(C)C)NC(=O)[C@H](CCC(N)=O)NC(=O)[C@H](CCCNC(=N)N)NC(=O)CNC(=O)[C@@H](NC(=O)[C@H](CCC(N)=O)NC(=O)CN)C(C)C)C(=O)N[C@H](C(=O)NCC(=O)N[C@@H](CC(=O)O)C(=O)N[C@@H](CC(=O)O)C(=O)N[C@@H](Cc1ccc(Cl)cc1)C(=O)N[C@@H](CC(N)=O)C(=O)N[C@@H](CCCNC(=N)N)C(=O)O)[C@@H](C)CC | 30 | 38 | 1140
